pIC50, pKi: −log10 of the molar value.
What was measured:
[1] = system: BSA-glycation mediated methylglyoxal (MG); assay: Anti-glycation assay: BSA-glycation mediated methylglyoxal; format: biochemical, bovine; settings: for BSA-glycation mediated MG % Inhibition at 500 µM: mean ± SD; for pIC50: read-out: BSA-glycation inhibition category by IC50 criteria, category in words
Summary of the method: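 Fluorescence anti-glycation assay. BSA (10 mg/mL) was in 0.1 M phosphate buffer pH 7.4 with 0.02% NaN3, and 14 mM methylglyoxal was in phosphate buffer. Test compound in DMSO was preincubated with buffer and methylglyoxal at 37°C for 2 h. BSA was then added and the mix incubated at 37°C for 1 day. Fluorescence (ex 370/em 450 nm) was read against a no-inhibitor blank. Aminoguanidine hydrochloride was the positive control. Triplicate, two independent experiments, mean ± SD.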

α-amylase = target: T1, α-amylase (Sus scrofa, UniProt P00690); assay: Inhibitory kinetic analysis; format: biochemical, porcine
T1 sequence (P00690 16-511): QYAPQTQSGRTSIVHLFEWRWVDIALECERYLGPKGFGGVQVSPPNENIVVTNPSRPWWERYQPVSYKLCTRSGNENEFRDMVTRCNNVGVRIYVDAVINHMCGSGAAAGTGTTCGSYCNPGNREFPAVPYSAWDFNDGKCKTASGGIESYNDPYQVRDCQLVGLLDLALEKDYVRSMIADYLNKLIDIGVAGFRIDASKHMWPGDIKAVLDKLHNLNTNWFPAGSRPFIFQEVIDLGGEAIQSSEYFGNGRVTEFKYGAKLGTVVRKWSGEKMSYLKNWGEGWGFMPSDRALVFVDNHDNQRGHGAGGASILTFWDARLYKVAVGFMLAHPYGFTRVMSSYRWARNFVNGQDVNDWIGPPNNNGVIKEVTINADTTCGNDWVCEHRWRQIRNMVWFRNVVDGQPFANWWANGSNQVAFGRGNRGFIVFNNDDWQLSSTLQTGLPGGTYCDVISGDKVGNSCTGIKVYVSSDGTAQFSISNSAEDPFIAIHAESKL
Summary of the method: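 Porcine pancreatic α-amylase (type VI-B) in phosphate buffer pH 6.0 with 0.02% NaN3. Enzyme stock was 1 mg/mL and CNP-G3 stock 0.5 mM. Test compound and enzyme were preincubated at 37°C for 10 min, then CNP-G3 was added at varied concentrations for 30 min at 37°C, read at 405 nm. Three inhibitor concentrations were used. Inhibition type came from Lineweaver–Burk plots, Ki and Kis from secondary slope and intercept plots.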

pIC50 [1]	SMILES	other results
4.00 to 5.00	O=c1cc(-c2ccc(O)c(O)c2)oc2cc(O)cc(O)c12 [Compound F3, Luteolin]	
4.00 to 5.00	O=c1cc(-c2ccc(O)c(O)c2)oc2c(Br)c(O)c(Br)c(O)c12 [Compound F3a, 6,8-Dibromoluteolin]	pKi (α-amylase): 6.74; Inhibition type, α-amylase (α-amylase; Lineweaver-Burk plot, CNP-G3): mixed-type
4.00 to 5.00	O=C1C[C@@H](c2ccc(O)cc2)Oc2c(Br)c(O)c(Br)c(O)c21 [Compound F11a, 6,8-Dibromonaringenin]	

Further lines, the molecule ahead of its results:

SMILES	pIC50 [1]	other results
Cl.N=C(N)NN [Aminoguanidine hydrochloride, reference compound]		BSA-glycation mediated MG % Inhibition at 500 µM [1]: 79.66%
O=c1cc(-c2ccc(O)cc2)oc2c(Br)c(O)c(Br)c(O)c12 [Compound F2a, 6,8-Dibromoapigenin]	4.00 to 5.00	
O=c1c(O)c(-c2ccc(O)cc2O)oc2cc(O)cc(O)c12 [Compound F6, Morin]	3.70 to 4.00	
O=c1c(O)c(-c2ccc(O)c(O)c2)oc2cc(O)cc(O)c12 [Compound F7, Quercetin]	4.00 to 5.00	
O=C1C[C@@H](c2ccc(O)cc2)Oc2cc(O)cc(O)c21 [Compound F11, Naringenin]		BSA-glycation mediated MG % Inhibition at 500 µM [1]: 56.89%

From paper PMC12263870 (Scientific Reports, 2025)
